From publication PMC11626521 (RSC Advances, 2024)

Legend:
Experiment in all cases: anti-proliferation assay
GES-1 = format: cell-based; details: read-out: IC50 GES-1; normal human gastric mucosa cell line, 72 h treatment, CCK8
In short: (§1)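 Seeding was 4000 cells per well, with overnight adherence. Media: HGC-27 and GES-1 in RPMI 1640; HT-29 and HCT-116 in McCoy's 5A; HeLa in DMEM; all with 10% FBS and 1% penicillin–streptomycin, 37 °C, 5% CO2. Test compounds ran 0–500 μM in 3-fold dilutions for 72 h. Read-out was CCK8 (0.5 mM WST-8, 10 μM PMS) for 0.5–2 h, absorbance 450 nm, IC50 from viability. SI = IC50(GES-1)/IC50(HGC-27).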

HT-29 = format: cell-based, human; details: read-out: IC50 HT-29; 72 h treatment, CCK8
In short: as §1

HCT-116 = format: cell-based, human; details: read-out: IC50 HCT-116; 72 h treatment, CCK8
In short: as §1

HGC-27 = format: cell-based, human
In short: as §1

HeLa = format: cell-based, human; details: read-out: IC50 HeLa; 72 h treatment, CCK8
In short: as §1

IC50 (HT-29): 4.6 ± 0.55 µM
IC50 (HCT-116): 3.32 ± 0.3 µM
IC50 (HeLa): 3.43 ± 0.33 µM
Compound: O=c1[nH]cc(F)c(=O)[nH]1 [5-FU]
IC50 (GES-1): 4.03 ± 0.19 µM
SI (GES-1/HGC-27) (HGC-27; SI = IC50 (GES-1)/IC50 (HGC-27)): 0.85
IC50 (HGC-27; read-out: IC50 HGC-27, 72 h treatment, CCK8): 4.75 ± 0.18 µM
